In ChEMBL document CHEMBL1123788, “Synthesis and antitumor activity of tropolone derivatives. 5” (J Med Chem, 1987) one finds T/C and IC50 data, which are given here for nine molecules.

≈ marks a conversion by molar mass, not a printed value. Calls of active or inactive are those of the source. No cut-off for these calls is given here.

Experiment [1] deals with P388. Nature of the experiment: In vivo antitumor activity against leukemia P388 in mice at 100 mg/kg dosage administered intraperitoneally once a day for 1 and 5 days. The format is functional, Mus musculus. The settings on record: route intraperitoneal. In short, it runs like this: (§1)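 Mice bearing P388 leukemia were given the compound intraperitoneally once daily for 1 and 5 days, at doses of 0.6 to 400 mg/kg; single-dose screens were run at 400 mg/kg. Antitumor activity is reported as T/C, %.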

For experiment [2], the system named is P388. Put plainly: In vivo antitumor activity against leukemia P388 in mice at 400 mg/kg dosage administered intraperitoneally once a day for 1 and 5 days. The format is functional, Mus musculus. Particulars: route intraperitoneal. The method in brief:
as §1

In experiment [3] the test system is P388. Put plainly: In vivo antitumor activity against leukemia P388 in mice at 50 mg/kg dosage administered intraperitoneally once a day for 1 and 5 days. The settings on record: route intraperitoneal. The format is functional, Mus musculus. The method in brief: as §1
Experiment [4] has as its system P388. Put plainly: In vivo antitumor activity against leukemia P388 in mice at 200 mg/kg dosage administered intraperitoneally once a day for 1 and 5 days. Particulars: route intraperitoneal. The format is functional, Mus musculus. In short, it runs like this:
as §1

A short description of experiment [5]: In vitro inhibition of KB cell growth. The format is functional, cell-based. The settings on record: Homo sapiens.
The subject of experiment [6] is P388. Nature of the experiment: In vivo antitumor activity against leukemia P388 in mice at 400 mg/kg dosage administered intraperitoneally once a day for 1 and 5 days; compound is inactive. The format is functional, organism-based. More on the design: dose 400 mg/kg. The settings on record: Mus musculus. The method in brief: as §1
Experiment [7] has as its system P388. Put plainly: In vivo antitumor activity against leukemia P388 in mice at 0.6 mg/kg dosage administered intraperitoneally once a day for 1 and 5 days. The settings on record: route intraperitoneal. Format: functional, Mus musculus. The method in brief:
as §1

In experiment [8] the test system is P388. Nature of the experiment: In vivo antitumor activity against leukemia P388 in mice at 2.5 mg/kg dosage administered intraperitoneally once a day for 1 and 5 days. The format is functional, Mus musculus. The settings on record: route intraperitoneal. The method in brief:
as §1

The test system of experiment [9] is P388. Put plainly: In vivo antitumor activity against leukemia P388 in mice at 5 mg/kg dosage administered intraperitoneally once a day for 1 and 5 days. The settings on record: route intraperitoneal. The format is functional, Mus musculus. In short, it runs like this: as §1

As for `CCOC(c1ccc(OC)cc1)c1ccc(C(C)C)cc(=O)c1O` (centres undefined), the T/C (in general, the result in the treated group divided by that in the control group, in per cent) with P388 [1] was 140%; with P388 [2] it was 140%; in the experiment with P388 [3] it was 119%; with P388 [4], 128%. In addition, in experiment [5], the IC50 (in general, the concentration that gives 50% inhibition) amounted to 0.5 µg/mL (≈ 1.52 µM).
With `C/N=c1\cc(C(C)C)ccc(C(c2ccc(OC)cc2)c2ccc(C(C)C)cc(NC)c2=O)c1O` (centres undefined), the T/C entry with P388 [6] was “inactive”. Besides, in experiment [5], 100 µg/mL (≈ 212 µM) corresponded to half-maximal inhibition (IC50).
For the molecule `COc1ccc(C(c2ccc(C(C)C)cc(=O)c2O)c2ccc(C(C)C)cc(=O)c2O)cc1`, the T/C in the experiment with P388 [7] is recorded as 127%; with P388 [8], 134%; with P388 [9] it was 173%. This molecule returned an IC50 in experiment [5] of 0.5 µg/mL (≈ 1.12 µM).
Regarding `COc1ccc(C(c2ccc(C(C)C)cc(S)c2=O)c2ccc(C(C)C)cc(S)c2=O)cc1`, the T/C entry in the experiment on P388 [6] is “inactive”. This molecule showed an IC50 in [5] of 5.3 µg/mL (≈ 11.1 µM).
Take `COc1ccc(C(c2ccc(C(C)C)cc(=O)c2O)c2ccc(C(C)C)cc(OC)c2=O)cc1` (centres undefined): the results for the T/C in the experiment with P388 [1], in the experiment on P388 [2] and with P388 [4] were 133%, 60% and 148%, respectively. The same molecule returned an IC50 in experiment [5] of 1.7 µg/mL (≈ 3.69 µM).
With `COc1ccc(C(c2ccc(C(C)C)cc(=O)c2OC)c2ccc(C(C)C)cc(=O)c2OC)cc1`, the T/C entry in the experiment with P388 [6] is “inactive”.
With `CNc1cc(C(C)C)ccc(C(c2ccc(OC)cc2)c2ccc(C(C)C)cc(=O)c2O)c1=O` (centres undefined), in the experiment on P388 [6], the T/C entry is “inactive”. Moreover, 50 µg/mL (≈ 109 µM) corresponded to half-maximal inhibition in experiment [5] (IC50).
As for `COc1ccc(C(c2ccc(C(C)C)cc(=O)c2OC)c2ccc(C(C)C)cc(OC)c2=O)cc1` (centres undefined), the T/C entry with P388 [6] is “inactive”. In experiment [5], this molecule came in with an IC50 of 5.4 µg/mL (≈ 11.4 µM).
With `COc1ccc(C(c2ccc(C(C)C)cc(OC)c2=O)c2ccc(C(C)C)cc(OC)c2=O)cc1`, the T/C result in the experiment with P388 [6] was “inactive”. In addition, the IC50 in experiment [5] was found to be 23.5 µg/mL (≈ 49.5 µM).
